Experiment [1] in a line: Inhibition of porcine CEase using para-nitrophenyl butyrate as substrate preincubated with substrate for 5 mins followed by enzyme addition by spectrophotometric method. Also on record: species or system Sus scrofa. An outline of the steps:
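Porcine cholesterol esterase (10 ng mL–1 final) was assayed in pH 7.0 phosphate/NaCl buffer with 6 mM taurocholate, 3% acetonitrile, and 20 μM p-nitrophenyl butyrate at 25 °C. Test compounds in DMSO were preincubated 5 min, then the enzyme was added and A405 was monitored. IC50 came from four concentrations (1, 5, 10, 25 nM), with means of triplicates.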

The species entered for experiment [2] is Sus scrofa. In words: Inhibition of porcine CEase at 50 nM using para-nitrophenyl butyrate as substrate preincubated with substrate for 5 mins followed by enzyme addition by spectrophotometric method relative to control.
The species named for experiment [3] is Sus scrofa. The experiment can be described thus: Mixed-type inhibition of porcine CEase at 1 to 50 nM using para-nitrophenyl butyrate as substrate preincubated with substrate for 5 mins followed by enzyme addition by Lineweaver-Burk plot analysis.

Calls of active or inactive are those of the source. The calls are words filed in the database; no cut-off is given here. Some results are limits rather than exact numbers.

By IC50 is commonly meant the midpoint of a concentration-inhibition curve. Lower therefore signals greater potency. The term inhibition denotes the relative decrease from the control value, in per cent. For the molecule `O=c1cc(-c2ccccc2Br)oc2ccc3ccccc3c12`, inhibition in experiment [1] was half-maximal at 4.69 nM (IC50). In the experiment listed under Sus scrofa [2], this molecule registered an inhibition of more than 60%.

Turning to `O=c1cc(-c2ccc(F)cc2F)oc2ccc3ccccc3c12`, the half-maximal inhibitory concentration (IC50) in experiment [1] turned out to be 1.46 nM. In addition, the inhibition in the experiment filed under Sus scrofa [2] is more than 60%.

Take `O=c1cc(-c2c(F)cccc2F)oc2ccc3ccccc3c12`: 1.19 nM corresponded to half-maximal inhibition in experiment [1] (IC50). Also, the inhibition in the experiment listed under Sus scrofa [2] was more than 60%.

Take `O=c1cc(-c2ccccc2F)oc2ccc3ccccc3c12`: half-maximal inhibition in experiment [1] (IC50) was put at 2.59 nM. The molecule further yielded an inhibition in the experiment filed under Sus scrofa [2] of more than 60%.

In experiment [1], `O=c1cc(-c2ccc(F)c(F)c2)oc2ccc3ccccc3c12` registered an IC50 of 1.15 nM. The molecule also registered an inhibition in the experiment filed under Sus scrofa [2] of more than 60%.

`O=c1cc(-c2cc([N+](=O)[O-])cc([N+](=O)[O-])c2)oc2ccc3ccccc3c12` came in with an IC50 in experiment [1] of 9.8 nM. The same molecule showed an inhibition in the experiment listed under Sus scrofa [2] of more than 60%.

In turn, `O=c1cc(-c2cccc(CCl)c2)oc2ccc3ccccc3c12` had an IC50 in experiment [1] of 20.1 nM. Besides, in the experiment listed under Sus scrofa [2], the inhibition was more than 60%.

Consider `O=c1cc(-c2cc(F)cc(F)c2)oc2ccc3ccccc3c12`, for which the IC50 in experiment [1] was 0.99 nM. Moreover, in the experiment filed under Sus scrofa [2], the inhibition is more than 60%.

For the molecule `O=c1cc(-c2cccc(Br)c2)oc2ccc3ccccc3c12`, the midpoint of inhibition in experiment [1], the IC50, lay at 6.01 nM. The inhibition in the experiment listed under Sus scrofa [2] was more than 60%.

Take `O=c1cc(-c2ccc(CCl)cc2)oc2ccc3ccccc3c12`: in experiment [1], the IC50 stood at 22.2 nM. For the same molecule, the inhibition in the experiment filed under Sus scrofa [2] is more than 60%.

With `O=c1cc(-c2ccccc2)oc2ccc3ccccc3c12` [BETA-NAPHTHOFLAVONE], the IC50 in experiment [1] came out at 51.1 nM.

`O=c1cc(-c2ccc([N+](=O)[O-])cc2)oc2ccc3ccccc3c12` came in with an IC50 in experiment [1] of 18 nM. In the experiment filed under Sus scrofa [2], this molecule gave an inhibition of more than 60%.

In experiment [1], `O=c1cc(-c2cccc(Cl)c2)oc2ccc3ccccc3c12` registered an IC50 of 0.83 nM. Further, the inhibition in the experiment filed under Sus scrofa [2] is more than 60%.

Take `O=c1cc(-c2ccccc2I)oc2ccc3ccccc3c12`: in experiment [1], the IC50 worked out at 9.55 nM. The inhibition in the experiment filed under Sus scrofa [2] is more than 60%.

As for `O=c1cc(-c2ccc(I)cc2)oc2ccc3ccccc3c12`, in experiment [1], the 50% inhibitory concentration (IC50) was determined as 13.1 nM. In the experiment listed under Sus scrofa [2], this molecule returned an inhibition of more than 60%.

With `O=c1cc(-c2cccc([N+](=O)[O-])c2)oc2ccc3ccccc3c12`, it took 16.4 nM to reach half-maximal inhibition in experiment [1] (IC50). The inhibition in the experiment listed under Sus scrofa [2] is more than 60%.

Molecule `O=c1cc(-c2cc(F)ccc2F)oc2ccc3ccccc3c12` registered an IC50 in experiment [1] of 1.08 nM. This molecule also yielded an inhibition in the experiment listed under Sus scrofa [2] of more than 60%.

`O=c1cc(-c2cc(F)ccc2C(F)(F)F)oc2ccc3ccccc3c12` registered an IC50 in experiment [1] of 27.8 nM. The inhibition in the experiment filed under Sus scrofa [2] was more than 60%.

The molecule `O=c1cc(-c2ccccc2C(F)(F)F)oc2ccc3ccccc3c12` had a half-inhibitory concentration (IC50) in experiment [1] of 31.4 nM. In the experiment listed under Sus scrofa [2], this molecule had an inhibition of more than 60%.

As to `O=c1cc(-c2ccc(C(F)(F)F)cc2F)oc2ccc3ccccc3c12`, the IC50 in experiment [1] stood at 23.1 nM. The inhibition in the experiment listed under Sus scrofa [2] is more than 60%.

Molecule `CCOP(=O)(OCC)Oc1cc(O)c2c(=O)cc(-c3ccccc3)oc2c1` registered an IC50 in experiment [1] of 0.72 nM.

For the molecule `O=c1cc(-c2cccc(Cl)c2Cl)oc2ccc3ccccc3c12`, it took 0.73 nM to reach half-maximal inhibition in experiment [1] (IC50). For the same molecule, the inhibition entry in the experiment filed under Sus scrofa [3] is “Active”. Moreover, the inhibition in the experiment filed under Sus scrofa [2] was more than 60%.

Molecule `O=c1cc(-c2cccc(F)c2)oc2ccc3ccccc3c12` displayed an IC50 in experiment [1] of 3.9 nM. This molecule came in with an inhibition in the experiment listed under Sus scrofa [2] of more than 60%.

In experiment [1], `O=c1cc(-c2ccc(F)cc2)oc2ccc3ccccc3c12` yielded an IC50 of 4.5 nM. For the same molecule, the inhibition in the experiment listed under Sus scrofa [2] is more than 60%.

The molecule `O=c1cc(-c2c(F)cccc2C(F)(F)F)oc2ccc3ccccc3c12` yielded a half-maximal inhibitory concentration (IC50) in experiment [1] of 29.2 nM. This molecule also had an inhibition in the experiment listed under Sus scrofa [2] of more than 60%.

In experiment [1], `O=c1cc(-c2ccc(Br)cc2)oc2ccc3ccccc3c12` had an IC50 of 8.15 nM. The inhibition in the experiment listed under Sus scrofa [2] is more than 60%.

For the molecule `O=c1cc(-c2cc(F)cc(C(F)(F)F)c2)oc2ccc3ccccc3c12`, the IC50 in experiment [1] came out at 29.1 nM. The inhibition in the experiment filed under Sus scrofa [2] is more than 60%.

The record behind these values is ChEMBL document CHEMBL4257477, “5,6-Benzoflavones as cholesterol esterase inhibitors: synthesis, biological evaluation and docking studies” (Medchemcomm, 2018).
